Test results published in ChEMBL document CHEMBL1125489, “Antitumor agents. 134. New shiraiachrome-A- and calphostin-C-related perylene derivatives as cytotoxic and antiviral agents and inhibitors of protein kinase C” (1992).
Values after ≈ are worked out from the molar mass of the structure shown. Values joined by “and” are separate entries in the source; they are usually repeats but may differ in a detail not shown here. Equal values may be shown once. Active and inactive are the calls of the source. The rule behind the calls is not given here.

Key:
[1] = molecular target: Protein kinase C, PKC; classical/novel (Homo sapiens) (UniProt O94806+P17252+P05129+Q05655+P05771+Q02156+P24723+Q15139+Q04759); test: Inhibition of protein kinase C(PKC), inhibition of phorbol binding by 80-100% at 38 uM; type: protein assay
P388 = test: Cytotoxic concentration against P388 tumor cells.; type: functional; details: Mus musculus, read-out: ED50 (the source's name)
In short: (§1)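 Tumor cells exposed 3 days to drug at 0.1, 1 and 10 μg/mL. ED50 is the concentration giving 50% reduction in cell number, estimated from the degree of inhibition at these three concentrations.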

Vero [2] = test: Antiviral activity against HSV-2 in vero cells; type: functional; details: Chlorocebus sabaeus, read-out: ED50
In short: (§2)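 Confluent Vero cells infected at 3 PFU/cell with HSV-1 (Kos) or HSV-2 (333) in RPMI-1640 with 2% FCS. Drugs added during inoculation as two-fold serial dilutions (final 100, 50, 25, 12.5 μg/mL). Cytopathic effect scored by microscopy after 24 h.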

Vero [3] = test: Antiviral activity against HSV-1 in vero cells; type: functional; details: Chlorocebus sabaeus, read-out: ED50; in short: as §2
[4] = molecular target: T1, Protein kinase C (PKC) (Homo sapiens) (UniProt O94806+P41743+P17252+P05129+Q05655+P05771+Q05513+Q02156+P24723+Q15139+Q04759); test: Inhibition of protein kinase C(PKC); type: protein assay
In short: (§3)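 Compound added in DMSO, with DMSO-only controls. Reaction started with PKC (1 μg/mL) and stopped with ice-cold TCA plus BSA. Precipitate collected on GF/C filters and counted by β scintillation.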

[5] = molecular target: T1, Protein kinase C (PKC) (Homo sapiens); test: Inhibition of protein kinase C(PKC), maximal conc 40 uM; type: protein assay; in short: as §3
[6] = Cytotoxic concentration against RPMI-7951 tumor cells.; type: functional; details: Homo sapiens, read-out: ED50 (the source's name); in short: as §1
KB 3-1 = test: Cytotoxic concentration against KB tumor cells.; type: functional; details: Homo sapiens, KB 3-1, read-out: ED50; in short: as §1
[7] = Cytotoxic concentration against TE-671 tumor cells.; type: functional; details: Homo sapiens, read-out: ED50 (the source's name); in short: as §1
A549 [8] = test: Cytotoxic concentration against A-549 tumor cells; Inactive at 10 ug/mL.; type: functional, cell-based; details: Homo sapiens; in short: as §1
HCT-8 = test: Cytotoxic concentration against HCT-8 tumor cells.; type: functional; details: Homo sapiens, read-out: ED50 (the source's name); in short: as §1
A549 [9] = test: Cytotoxic concentration against A-549 tumor cells.; type: functional; details: Homo sapiens, read-out: ED50 (the source's name); in short: as §1

For `O=c1cc2c3cc(O)c(O)c4cccc(c5cccc(c1=O)c52)c43`, which PKC [1] is on record?
The PKC was 14 µM.

With `COc1c2c3c4c(c(OC)c(=O)c5c(O)cc(OC)c(c6c(OC)cc(O)c(c1=O)c63)c54)[C@@H](C(C)=O)[C@@](C)(O)C2` (stereo in doubt; 1) as the compound, how does the PKC [1] read?
Its PKC is 44 µM.

Which EC50 (P388) does the source give for `COc1c2c3c4c(c(OC)c(=O)c5c(O)cc(OC)c(c6c(OC)cc(O)c(c1=O)c63)c54)[C@@H](C(C)=O)[C@@](C)(O)C2` (stereo in doubt; 2) [HYPOCRELLIN A] here?
The EC50 was 390 µg/mL (≈ 714 µM).

And the EC50 (Vero [2])?
The EC50 was 5 µg/mL (≈ 9.15 µM).

And the EC50 (Vero [3])?
Its EC50 is 5 µg/mL (≈ 9.15 µM).

Which PKC [4] does the source give for `O=c1cc(O)c2c3c(O)cc(O)c4c(=O)cc(O)c(c5c(O)cc(O)c1c52)c43` here?
Its PKC is greater than 218 µM.

With `N=c1cc2c3cc(N)c(O)c4c(O)ccc(c5ccc(O)c(c1=O)c52)c43` as the compound, how does the PKC [4] read?
Its PKC is 95 µM.

With `N=c1cc2c3cc(N)c(O)c4cccc(c5cccc(c1=O)c52)c43` as the compound, how does the PKC [4] read?
The PKC was greater than 218 µM.

Which PKC [5] does the source give for `COc1cc(C(=O)Oc2cc3c4cc(OC(=O)c5cc(OC)c(OC)c(OC)c5)c(=O)c5cccc(c6cccc(c2=O)c63)c54)cc(OC)c1OC` here?
Its PKC is greater than 40 µM.

For `CC(=O)/N=c1\ccc2c3ccc(NC(C)=O)c4c(=O)c(OC(C)=O)cc(c5cc(OC(C)=O)c(O)c1c25)c43`, which PKC [4] is on record?
The PKC was 89 µM.

For `CC(=O)Oc1ccc2c3ccc(OC(C)=O)c4c(=O)cc(OC(C)=O)c(c5c(OC(C)=O)cc(=O)c1c25)c43`, which PKC [4] is on record?
The PKC was greater than 218 µM.

With `O=c1ccc2c3ccc(O)c4c(=O)ccc(c5ccc(O)c1c52)c43` as the compound, how does the PKC [4] read?
Its PKC is greater than 218 µM.

With `COc1cc(O)c2c(=O)cc(OC)c3c4c(OC)cc(=O)c5c(O)cc(OC)c(c1c23)c54` as the compound, how does the PKC [4] read?
Its PKC is greater than 218 µM.

And the EC50 (Vero [2])?
The EC50 was 15 µg/mL (≈ 34.5 µM).

What about the EC50 (Vero [3]) of the same compound?
Its EC50 is 3 µg/mL (≈ 6.91 µM).

What does the source list for `O=C(/C=C/c1ccccc1)Oc1cc2c3cc(OC(=O)/C=C/c4ccccc4)c(=O)c4cccc(c5cccc(c1=O)c52)c43`?
EC50 [6]: 5.5 µg/mL (≈ 9.57 µM); PKC [5]: > 40 µM; EC50 (KB 3-1): 5.5 µg/mL (≈ 9.57 µM)

What does the source list for `O=c1ccc2c3ccc(=O)c4cccc(c5cccc1c52)c43`?
EC50 [6]: 8.9 µg/mL (≈ 31.5 µM); PKC [4]: > 218 µM; EC50 [7]: 5210 µg/mL (≈ 18500 µM); EC50 (P388): 4350 µg/mL (≈ 15400 µM); ED50 (A549 [8]): inactive

For `COc1cc(C(=O)Oc2cc3c4cc(OC(=O)c5cc(OC)c(O)c(OC)c5)c(=O)c5cccc(c6cccc(c2=O)c63)c54)cc(OC)c1O`, which PKC [5] is on record?
Its PKC is greater than 40 µM.

For `CC(=O)Oc1cc2c3cc(OC(C)=O)c(OC(C)=O)c4cccc(c5cccc(c1OC(C)=O)c52)c43`, which EC50 [6] is on record?
Its EC50 is 50 µg/mL (≈ 103 µM).

What about the EC50 (HCT-8) of the same compound?
The EC50 was 4160 µg/mL (≈ 8590 µM).

What about the PKC [4] of the same compound?
The PKC was greater than 218 µM.

And the EC50 [7]?
The EC50 was 610 µg/mL (≈ 1260 µM).

And the EC50 (P388)?
The EC50 was 640 µg/mL (≈ 1320 µM).

What about the EC50 (A549 [9]) of the same compound?
The EC50 was 5410 µg/mL (≈ 11200 µM).

Which results are given for `CCCCCCCCCCCCCCCCCC(=O)Oc1cc2c3cc(OC(=O)CCCCCCCCCCCCCCCCC)c(=O)c4cccc(c5cccc(c1=O)c52)c43`?
PKC [5]: > 40 µM; EC50 (KB 3-1): 5.57 µg/mL (≈ 6.57 µM)

With `CC(=O)Oc1cc(O)c2c(=O)cc(OC(C)=O)c3c4c(OC(C)=O)cc(=O)c5c(O)cc(OC(C)=O)c(c1c23)c54` as the compound, how does the PKC [4] read?
The PKC was greater than 218 µM.

Which PKC [4] does the source give for `O=c1cc(S(=O)(=O)[O-])c2c3c(S(=O)(=O)[O-])cc(O)c4c(=O)cc(S(=O)(=O)[O-])c(c5c(S(=O)(=O)[O-])cc(O)c1c52)c43.[Na+].[Na+].[Na+].[Na+]` here?
Its PKC is 200 µM and > 218 µM.

What about the EC50 (Vero [2]) of the same compound?
The EC50 was 10 µg/mL.

And the EC50 (Vero [3])?
Its EC50 is 2 µg/mL.

Which EC50 [6] does the source give for `CC(=O)Oc1cc2c3cc(OC(C)=O)c(=O)c4cccc(c5cccc(c1=O)c52)c43` here?
Its EC50 is 50 µg/mL (≈ 126 µM).

What about the EC50 (HCT-8) of the same compound?
The EC50 was 560 µg/mL (≈ 1410 µM).

And the PKC [4]?
The PKC was 82 µM.

And the EC50 [7]?
Its EC50 is 680 µg/mL (≈ 1710 µM).

What about the EC50 (P388) of the same compound?
Its EC50 is 360 µg/mL (≈ 904 µM).

And the EC50 (A549 [9])?
Its EC50 is 3840 µg/mL (≈ 9640 µM).

What about the EC50 (KB 3-1) of the same compound?
Its EC50 is 0.54 µg/mL (≈ 1.36 µM).
